Reference: ChEMBL document CHEMBL1145383, “Synthesis of stable and potent delta/mu opioid peptides: analogues of H-Tyr-c[D-Cys-Gly-Phe-D-Cys]-OH by ring-closing metathesis” (J Med Chem, 2007)

Experiments:
[1] = target: Delta-type opioid receptor (Mus musculus, UniProt P32300); experiment: Agonist activity at delta opioid receptor in mouse vas deferens assessed as inhibition of electrically-evoked muscle contraction; format: functional, tissue-based
Outline: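 Mouse vas deferens from male ICR mice (25–30 g), bathed in oxygenated (95% O2/5% CO2) magnesium-free Krebs bicarbonate at 37 °C. Tension 0.5 g, stimulated transmurally at 0.1 Hz with 2.0 ms pulses at supramaximal voltage. Agonist contact 3 min, then rinse and 8 min recovery. IC50 from Hill fit of mean data, n ≥ 4 tissues.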

Mu-type opioid receptor [2] = target: Mu-type opioid receptor (Cavia porcellus, UniProt P97266); experiment: Agonist activity at mu opioid receptor in isolated guinea pig ileum assessed as inhibition of electrically-evoked myenteric muscle contraction; format: functional, tissue-based
Mu-type opioid receptor (Cavia porcellus, UniProt P97266), sequence (P97266 whole entry): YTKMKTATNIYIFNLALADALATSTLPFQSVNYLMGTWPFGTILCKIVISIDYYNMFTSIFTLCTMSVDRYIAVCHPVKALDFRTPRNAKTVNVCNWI
Outline: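 Longitudinal muscle-myenteric plexus from male Hartley guinea pigs (150–400 g), in oxygenated (95% O2/5% CO2) Krebs bicarbonate at 37 °C. Tension 1 g, transmural stimulation at 0.1 Hz with 0.4 ms pulses at supramaximal voltage. Agonist left 3 min, then washout and 8 min re-equilibration. IC50 by nonlinear least-squares Hill fit of mean data from at least four tissues.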

[3] = target: Kappa-type opioid receptor (Cavia porcellus, UniProt P41144); experiment: Displacement of [3H]U-69593 from kappa opioid receptor in guinea pig brain membrane; format: cell membranes
Kappa-type opioid receptor, sequence (P41144 whole entry): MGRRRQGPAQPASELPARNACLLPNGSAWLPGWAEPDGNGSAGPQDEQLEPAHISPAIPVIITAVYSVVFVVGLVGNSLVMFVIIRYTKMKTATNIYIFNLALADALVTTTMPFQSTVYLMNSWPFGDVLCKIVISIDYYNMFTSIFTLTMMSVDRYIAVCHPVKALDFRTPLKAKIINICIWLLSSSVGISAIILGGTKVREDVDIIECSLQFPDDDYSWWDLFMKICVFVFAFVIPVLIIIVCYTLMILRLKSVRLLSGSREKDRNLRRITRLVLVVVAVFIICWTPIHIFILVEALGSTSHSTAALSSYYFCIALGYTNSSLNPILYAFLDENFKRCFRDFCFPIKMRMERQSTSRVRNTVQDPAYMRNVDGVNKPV

[4] = target: T1, Delta-type opioid receptor (Homo sapiens, UniProt P41143); experiment: Agonist activity at human delta opioid receptor by [35S]GTP-gamma-S binding assay; format: functional
T1 sequence (P41143 whole entry): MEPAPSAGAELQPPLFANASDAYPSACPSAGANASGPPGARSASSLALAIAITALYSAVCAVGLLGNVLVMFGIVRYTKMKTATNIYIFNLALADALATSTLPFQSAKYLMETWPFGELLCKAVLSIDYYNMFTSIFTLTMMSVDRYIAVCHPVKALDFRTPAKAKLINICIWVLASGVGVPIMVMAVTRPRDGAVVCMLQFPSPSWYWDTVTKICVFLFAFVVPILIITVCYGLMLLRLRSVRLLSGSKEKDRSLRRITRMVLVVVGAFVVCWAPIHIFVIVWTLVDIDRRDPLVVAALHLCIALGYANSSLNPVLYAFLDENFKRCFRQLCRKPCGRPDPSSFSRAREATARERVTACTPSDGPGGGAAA
Outline: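 Cells expressing hDOR were incubated with increasing test concentrations plus 0.1 nM [35S]GTPγS, in duplicate, for 90 min at 30 °C. Reaction stopped by vacuum filtration through GF/B filters pretreated with assay buffer. Filters washed four times with ice-cold 15 mM Tris/120 mM NaCl, pH 7.4, and bound label counted by liquid scintillation after overnight extraction.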

Mu-type opioid receptor [5] = target: T2, Mu-type opioid receptor (Homo sapiens, UniProt P35372); experiment: Agonist activity at human mu opioid receptor by [35S]GTP-gamma-S binding assay; format: functional
T2 sequence (P35372 whole entry): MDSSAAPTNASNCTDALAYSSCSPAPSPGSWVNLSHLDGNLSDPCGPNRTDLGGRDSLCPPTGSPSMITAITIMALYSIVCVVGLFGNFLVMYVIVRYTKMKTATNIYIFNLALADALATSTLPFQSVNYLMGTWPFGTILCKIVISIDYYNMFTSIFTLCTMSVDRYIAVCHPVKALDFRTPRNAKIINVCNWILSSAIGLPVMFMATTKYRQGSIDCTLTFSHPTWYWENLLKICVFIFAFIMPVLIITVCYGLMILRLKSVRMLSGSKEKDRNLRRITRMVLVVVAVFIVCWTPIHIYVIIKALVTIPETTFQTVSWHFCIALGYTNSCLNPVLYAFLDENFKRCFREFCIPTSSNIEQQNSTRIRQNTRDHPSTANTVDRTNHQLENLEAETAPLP

[6] = target: T1, Delta-type opioid receptor; experiment: Agonist activity at human delta opioid receptor by [35S]GTP-gamma-S binding assay relative to control; format: functional
Mu-type opioid receptor [7] = target: T2, Mu-type opioid receptor; experiment: Agonist activity at human mu opioid receptor by [35S]GTP-gamma-S binding assay relative to control; format: functional

Delta-type opioid receptor (Mus musculus, UniProt P32300), sequence (P32300 whole entry): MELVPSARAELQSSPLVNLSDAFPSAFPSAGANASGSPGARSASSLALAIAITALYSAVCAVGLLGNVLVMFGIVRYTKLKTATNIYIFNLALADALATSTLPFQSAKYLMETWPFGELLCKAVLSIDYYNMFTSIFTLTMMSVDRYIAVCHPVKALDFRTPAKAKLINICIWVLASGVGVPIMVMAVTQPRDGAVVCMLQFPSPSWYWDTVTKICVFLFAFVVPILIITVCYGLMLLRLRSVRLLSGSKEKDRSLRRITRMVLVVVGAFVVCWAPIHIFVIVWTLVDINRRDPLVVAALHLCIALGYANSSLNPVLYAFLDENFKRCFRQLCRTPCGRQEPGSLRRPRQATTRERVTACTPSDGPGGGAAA

SMILES: N[C@@H](Cc1ccc(O)cc1)C(=O)N[C@@H]1CCCC[C@H](C(=O)O)NC(=O)[C@H](Cc2ccccc2)NC(=O)CNC1=O
- IC50 [1]: 3.4 nM
- IC50 (Mu-type opioid receptor [2]): 59 nM
- Ki [3]: 3960 nM

SMILES: C=CC[C@@H](NC(=O)[C@H](Cc1ccccc1)NC(=O)CNC(=O)[C@@H](CC=C)NC(=O)[C@@H](N)Cc1ccc(O)cc1)C(=O)O
- IC50 [1]: 5.7 nM
- IC50 (Mu-type opioid receptor [2]): 34 nM
- Ki [3]: 3870 nM

SMILES: N[C@@H](Cc1ccc(O)cc1)C(=O)N[C@@H]1C/C=C/C[C@H](C(=O)O)NC(=O)[C@H](Cc2ccccc2)NC(=O)CNC1=O
- EC50 [4]: 0.88 nM
- IC50 [1]: 0.76 nM
- EC50 (Mu-type opioid receptor [5]): 2.65 nM
- Emax [6]: 128%
- Emax (Mu-type opioid receptor [7]): 70%
- IC50 (Mu-type opioid receptor [2]): 5.2 nM
- Ki [3]: 74.8 nM

SMILES: N[C@@H](Cc1ccc(O)cc1)C(=O)N[C@@H]1C/C=C\C[C@H](C(=O)O)NC(=O)[C@H](Cc2ccccc2)NC(=O)CNC1=O
- EC50 [4]: 0.83 nM
- IC50 [1]: 0.59 nM
- EC50 (Mu-type opioid receptor [5]): 2.35 nM
- Emax [6]: 121%
- Emax (Mu-type opioid receptor [7]): 65%
- IC50 (Mu-type opioid receptor [2]): 5.3 nM
- Ki [3]: 576 nM
